pIC50: −log10 of the molar value.
What was measured:
hERG (KCNH2) = hERG (KCNH2) (Homo sapiens, UniProt Q12809); experiment: Inhibition of human ERG expressed in HMZ/CHO.8B4 cells at 10 uM by patch clamp assay; type: cell-based; details: HMZ/CHO.8B4 cells expressing human ERG
[1] = biological target: T1, Melanin-concentrating hormone receptor 1 (Homo sapiens, UniProt Q99705); experiment: Antagonist activity at human MCHR1 expressed in CHO cells assessed as inhibition of MCH-stimulated arachidonic acid release after 45 mins by liquid scintillation counting; type: functional, cell-based
[2] = Lipophilicity, log D of the compound at pH 7.4; type: physicochemical; details: buffer
[3] = biological target: Melanin-concentrating hormone receptor 1 (Rattus norvegicus, UniProt P97639); experiment: Displacement of [125I]MCH from rat MCHR1 expressed in CHO cells after 60 mins by liquid scintillation counting; type: cell-based
In short: (§1)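 Membrane homogenates from CHO cells stably expressing human or rat MCHR1 in 25 mM Tris-HCl pH 7.5 with EDTA, BSA and protease inhibitors. Membrane protein 2 μg/mL (human) or 4 μg/mL (rat). Nonspecific binding defined with 0.3 μM MCH(1–19). Filter radioactivity counted. IC50 from one experiment in duplicate.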

[4] = biological target: Voltage-gated inwardly rectifying potassium channel KCNH2 (Homo sapiens, UniProt Q12809); experiment: Inhibition of human ERG expressed in HMZ/CHO.8B4 cells assessed as inhibition of Rb+ efflux at 30 uM after 30 mins by flame atomic absorption spectrometer analysis relative to astemizole; type: cell-based; details: 0.5 h
In short: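 HMZ/CHO.8B4 cells stably expressing hERG, 4 × 10⁴ cells/well, 24 h on collagen, Rb-loaded 3 h at 37 °C (5.4 mM RbCl, pH 7.4). Compound added for 30 min (n = 7), then 5 min stimulation with 50 mM KCl. Supernatant and lysate Rb⁺ read by flame atomic absorption. Fractional efflux normalized to background and maximum; astemizole as 0, vehicle as 1.0.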

[5] = biological target: T1, Melanin-concentrating hormone receptor 1; experiment: Displacement of [125I]MCH from human MCHR1 expressed in CHO cells after 60 mins by liquid scintillation counting; type: cell-based; in short: as §1
[6] = Cmax in Sprague-Dawley rat plasma at 3 mg/kg, po; type: ADME, organism-based; set-up: dose 3 mg/kg, route oral
In short: (§2)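 Male Sprague-Dawley rats, 8 weeks old, given oral dose.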

[7] = Total clearance in Sprague-Dawley rat plasma at 1 mg/kg, iv; type: ADME, organism-based; set-up: dose 1 mg/kg, route intravenous
In short: (§3)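 Male Sprague-Dawley rats, 8 weeks old, given intravenous dose.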

Rattus norvegicus = experiment: Antiobesity activity in po dosed diet induced obese F344 rat model assessed as inhibition of food intake administered qd for 2 days; type: functional, organism-based
In short: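 Male F344/Jcl rats, 32 weeks old, on high-fat diet from 5 weeks of age, housed singly on a 7:00–19:00 light cycle, habituated to oral water dosing, grouped by food intake and body weight (n = 6). Dosed orally at 1, 3, 5 or 10 mg/kg in 0.5% methylcellulose (2 mL/kg) at 5:00 p.m. on days 0 and 1. Cumulative intake on days 1 and 2 expressed as ratio to vehicle group; Williams test.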

[8] = Tmax in Sprague-Dawley rat at 3 mg/kg, po; type: ADME, organism-based; set-up: dose 3 mg/kg, route oral; details: in vivo; in short: as §2
[9] = AUC (0 to 24 hrs) in Sprague-Dawley rat at 3 mg/kg, po; type: ADME, organism-based; set-up: time < 24 hr, dose 3 mg/kg, route oral; details: plasma; in short: as §2
[10] = Volume of distribution at steady state in Sprague-Dawley rat at 1 mg/kg, iv; type: ADME, organism-based; set-up: dose 1 mg/kg, route intravenous; details: in vivo, read-out: Vdss; in short: as §3
[11] = Bioavailability in Sprague-Dawley rat; type: ADME, organism-based; details: in vivo

T1 sequence (Q99705 whole entry): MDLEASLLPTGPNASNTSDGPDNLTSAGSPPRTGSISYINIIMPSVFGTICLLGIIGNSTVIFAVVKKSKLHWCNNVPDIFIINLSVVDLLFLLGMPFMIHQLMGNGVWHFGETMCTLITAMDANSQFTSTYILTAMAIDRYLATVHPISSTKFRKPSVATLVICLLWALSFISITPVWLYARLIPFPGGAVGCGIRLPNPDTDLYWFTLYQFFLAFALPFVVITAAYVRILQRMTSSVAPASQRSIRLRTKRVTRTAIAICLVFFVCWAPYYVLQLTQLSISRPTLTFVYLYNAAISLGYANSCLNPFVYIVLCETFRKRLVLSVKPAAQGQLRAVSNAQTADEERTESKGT
Chain of hERG (KCNH2) (Q12809 whole entry): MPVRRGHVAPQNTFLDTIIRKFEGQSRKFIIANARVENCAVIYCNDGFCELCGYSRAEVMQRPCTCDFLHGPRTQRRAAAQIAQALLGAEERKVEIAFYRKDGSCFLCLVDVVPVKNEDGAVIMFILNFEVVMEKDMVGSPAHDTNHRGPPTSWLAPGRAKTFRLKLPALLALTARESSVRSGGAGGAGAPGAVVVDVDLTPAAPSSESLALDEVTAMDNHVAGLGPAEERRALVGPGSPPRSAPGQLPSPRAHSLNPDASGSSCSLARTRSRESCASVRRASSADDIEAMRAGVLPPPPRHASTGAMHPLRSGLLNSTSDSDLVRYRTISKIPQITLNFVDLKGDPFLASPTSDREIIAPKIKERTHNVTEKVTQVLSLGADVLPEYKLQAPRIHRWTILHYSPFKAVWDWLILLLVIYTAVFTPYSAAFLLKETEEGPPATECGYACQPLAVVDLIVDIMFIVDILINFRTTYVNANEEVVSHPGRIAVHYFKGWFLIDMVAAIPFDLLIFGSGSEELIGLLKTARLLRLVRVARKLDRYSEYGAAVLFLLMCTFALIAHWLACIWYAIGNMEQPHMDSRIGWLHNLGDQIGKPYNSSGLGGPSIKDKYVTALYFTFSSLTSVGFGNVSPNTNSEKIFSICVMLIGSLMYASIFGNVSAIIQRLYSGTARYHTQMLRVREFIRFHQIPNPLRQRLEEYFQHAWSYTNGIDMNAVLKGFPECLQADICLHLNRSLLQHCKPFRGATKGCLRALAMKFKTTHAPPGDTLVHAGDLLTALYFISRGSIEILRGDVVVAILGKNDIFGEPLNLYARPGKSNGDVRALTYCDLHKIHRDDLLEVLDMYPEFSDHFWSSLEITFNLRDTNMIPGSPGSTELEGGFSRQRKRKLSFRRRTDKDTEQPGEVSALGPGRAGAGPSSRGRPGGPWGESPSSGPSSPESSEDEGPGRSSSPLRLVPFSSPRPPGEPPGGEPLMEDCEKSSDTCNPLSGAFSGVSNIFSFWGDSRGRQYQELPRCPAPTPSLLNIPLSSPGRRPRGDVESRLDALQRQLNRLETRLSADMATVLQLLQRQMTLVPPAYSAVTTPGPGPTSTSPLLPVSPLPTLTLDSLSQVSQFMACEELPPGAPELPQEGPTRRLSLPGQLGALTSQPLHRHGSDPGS
Chain of Voltage-gated inwardly rectifying potassium channel KCNH2 (Q12809 whole entry): as above
Chain of Melanin-concentrating hormone receptor 1 (Rattus norvegicus, UniProt P97639) (P97639 whole entry): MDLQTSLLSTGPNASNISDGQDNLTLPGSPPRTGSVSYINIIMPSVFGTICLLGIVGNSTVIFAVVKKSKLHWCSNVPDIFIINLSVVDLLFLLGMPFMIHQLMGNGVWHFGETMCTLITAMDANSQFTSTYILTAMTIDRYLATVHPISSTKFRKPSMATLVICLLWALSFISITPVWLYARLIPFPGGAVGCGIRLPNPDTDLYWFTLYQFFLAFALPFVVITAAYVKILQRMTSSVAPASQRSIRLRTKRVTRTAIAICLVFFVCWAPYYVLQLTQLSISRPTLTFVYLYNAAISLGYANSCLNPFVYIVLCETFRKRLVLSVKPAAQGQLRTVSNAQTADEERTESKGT

Question: For `CC(=O)NCCNC(C)c1cnc2c(C)c(NC(=O)c3ccc(OCC4CC4)cc3)ccc2c1` (racemic), which inhibition at 10 µM (hERG (KCNH2)) is on record?
Answer: 29.3%

Question: With `Cc1c(NC(=O)c2ccc(OCC3CC3)cc2)ccc2cc(C(C)N3CCCC3)cnc12` (racemic) as the compound, how does the pIC50 [1] read?
Answer: 8.19

Question: And the logD [2]?
Answer: 3

Question: What about the pIC50 [3] of the same compound?
Answer: 8.38

Question: And the Ratio [4]?
Answer: 1.02

Question: What about the pIC50 [5] of the same compound?
Answer: 8.77

Question: What does the source list for `Cc1c(NC(=O)c2ccc(OCC3CC3)cc2)ccc2cc(CN3CCCC3)cnc12`?
Answer: pIC50 [1]: 8.37; logD [2]: 2.77; pIC50 [3]: 8.80; Ratio [4]: 0.9; pIC50 [5]: 8.74

Question: Which results are given for `Cc1c(NC(=O)c2ccc(OCC3CC3)cc2)ccc2cc(C(C)NCC(C)(C)O)cnc12` (racemic)?
Answer: inhibition at 10 µM (hERG (KCNH2)): 63.3%; pIC50 [1]: 8.19; logD [2]: 2.67; pIC50 [3]: 8.57; pIC50 [5]: 8.82

Question: For `Cc1c(NC(=O)c2ccc(OCC3CC3)cc2)ccc2cc(C(C)N3CC[C@H](O)C3)cnc12` (mixture of isomers), which inhibition at 10 µM (hERG (KCNH2)) is on record?
Answer: 58.4%

Question: What does the source list for `Cc1c(NC(=O)c2ccc(-c3ccc(F)cc3)cc2)ccc2cc(CN3CCCC3)cnc12`?
Answer: inhibition at 10 µM (hERG (KCNH2)): 93.8%; logD [2]: 2.77; pIC50 [3]: 9.00; Ratio [4]: 0.17

Question: With `Cc1c(NC(=O)c2ccc(OCC3CC3)cc2)ccc2cc(CN3CCCC3C)cnc12` (racemic) as the compound, how does the pIC50 [3] read?
Answer: 8.17

Question: And the pIC50 [5]?
Answer: 8.60

Question: With `Cc1c(NC(=O)c2ccc(OCC3CC3)cc2)ccc2cc(C(C)N3CCCCCC3)cnc12` (racemic) as the compound, how does the pIC50 [1] read?
Answer: 8.47

Question: What about the logD [2] of the same compound?
Answer: 3.91

Question: What about the pIC50 [3] of the same compound?
Answer: 8.25

Question: What about the Ratio [4] of the same compound?
Answer: 0.73

Question: And the pIC50 [5]?
Answer: 8.70

Question: For `Cc1c(NC(=O)c2ccc(OCC3CC3)cc2)ccc2cc(C(C)NCCO)cnc12` (racemic), which inhibition at 10 µM (hERG (KCNH2)) is on record?
Answer: 84.8%

Question: With `Cc1c(NC(=O)c2ccc(OCC3CC3)cc2)ccc2cc([C@H](C)N3CCCC3)cnc12` as the compound, how does the pIC50 [1] read?
Answer: 8.40

Question: And the logD [2]?
Answer: 2.99

Question: What about the pIC50 [3] of the same compound?
Answer: 8.10

Question: And the Ratio [4]?
Answer: 0.85

Question: And the pIC50 [5]?
Answer: 8.47

Question: Which results are given for `Cc1c(NC(=O)c2ccc(OCC(C)C)cc2)ccc2cc(CN3CCCC3)cnc12`?
Answer: logD [2]: 3.35; pIC50 [3]: 8.17; Ratio [4]: 0.7; pIC50 [5]: 8.36

Question: What does the source list for `CCCCCC(=O)c1ccc(C(=O)Nc2ccc3cc(CN4CCCC4)cnc3c2C)cc1`?
Answer: logD [2]: 3.5; Ratio [4]: 0.48; pIC50 [5]: 6.77

Question: Which inhibition at 10 µM (hERG (KCNH2)) does the source give for `Cc1c(NC(=O)c2ccc(OCC3CC3)cc2)ccc2cc([C@@H](C)N3CCCC3)cnc12` here?
Answer: 88.1%

Question: What about the pIC50 [1] of the same compound?
Answer: 8.54

Question: What about the logD [2] of the same compound?
Answer: 2.99

Question: And the pIC50 [3]?
Answer: 8.72

Question: What about the Ratio [4] of the same compound?
Answer: 1.11

Question: What about the pIC50 [5] of the same compound?
Answer: 8.96

Question: For `CC(=O)NCCN[C@@H](C)c1cnc2c(C)c(NC(=O)c3ccc(OCC4CC4)cc3)ccc2c1`, which inhibition at 10 µM (hERG (KCNH2)) is on record?
Answer: 33.3%

Question: What does the source list for `CC(=O)NCCN[C@H](C)c1cnc2c(C)c(NC(=O)c3ccc(OCC4CC4)cc3)ccc2c1`?
Answer: Cmax [6]: 274 ng/mL; clearance [7]: 11.5 mL/min/kg; inhibition (Rattus norvegicus): Dose-dependent effect; Tmax [8]: 4 h; inhibition at 10 µM (hERG (KCNH2)): 33.2%; AUC(0-t) at 24 h [9]: 1940 ng·h/mL; Vd [10]: 1.21 L/kg; bioavailability [11]: 43%

— ChEMBL document CHEMBL2057191, “Synthesis, structure-activity relationship, and pharmacological studies of novel melanin-concentrating hormone receptor 1 antagonists 3-aminomethylquinolines: reducing human ether-a-go-go-related gene (hERG) associated liabilities” (J Med Chem, 2012)
